In ChEMBL document CHEMBL4680095, “Potent Antitumor Activities and Structure Basis of the Chiral β-Lactam Bridged Analogue of Combretastatin A-4 Binding to Tubulin” (J Med Chem, 2016):
Calls of active or inactive are those of the source. The calls are words filed in the database; no cut-off is given here.

Experiments:
SK-OV-3 = assay: Growth inhibition of human SK-OV-3 cells; format: functional, cell-based
A2780 [1] = assay: Growth inhibition of human A2780 cells; format: functional, cell-based
MDA-MB-231 = assay: Growth inhibition of human MDA-MB-231 cells; format: functional, cell-based
[2] = Inhibition of pig brain tubulin polymerization incubated for 20 mins by spectrophotometry; format: tissue-based, Sus scrofa
HeLa = assay: Growth inhibition of human HeLa cells; format: functional, cell-based
[3] = Toxicity in Balb/C mouse; conditions: in vivo
A2780 [4] = assay: Antitumor activity against human A2780 cells xenografted in Balb/C mouse assessed as inhibition of tumor growth at 12.5 mg/kg, ip dosed once every 2 days; format: functional, organism-based; conditions: time 2.0 day
Summary of the method: (§1)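 Xenograft model built by subcutaneous inoculation of A2780 cells into female Balb/C nude mice, then treated at 12.5 mg/kg. Read-outs named per line: tumor growth, main organs examined for abnormalities, body weight monitored.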

[5] = Toxicity in Balb/C mouse xenografted with human A2780 cells assessed as induction of body weight loss at 12.5 mg/kg, ip dosed once every 2 days; format: organism-based; conditions: in vivo, 48 h, time 2 day; summary of the method: as §1
[6] = Toxicity in Balb/C mouse xenografted with human A2780 cells assessed as induction of abnormalities of visceral organs at 12.5 mg/kg, ip dosed once every 2 days; format: organism-based; conditions: in vivo, 48 h, time 2 day; summary of the method: as §1

| Structure (SMILES) | IC50 (SK-OV-3) [nM] | IC50 (A2780 [1]) [nM] | IC50 (MDA-MB-231) [nM] | IC50 [2] [nM] | IC50 (HeLa) [nM] | LD50 [3] [mg/kg] | TGI (A2780 [4]) | Activity [5] | Activity [6] |
| --- | --- | --- | --- | --- | --- | --- | --- | --- | --- |
| C=C1C(=O)N(c2cc(OC)c(OC)c(OC)c2)[C@H]1c1ccc(OC)c(O)c1 | 114 | 115 | 308 | 6600 | 243 |  |  |  |  |
| COc1cc2c(c(OC)c1OC)-c1ccc(OC)c(=O)cc1[C@@H](NC(C)=O)CC2 [COLCHICINE] |  |  |  |  |  | 4 |  |  |  |
| COc1ccc(/C=C\c2cc(OC)c(OC)c(OC)c2)cc1O [COMBRETASTATIN A4] |  |  |  | 1320 |  |  |  |  |  |
| C=C1C(=O)N(c2cc(OC)c(OC)c(OC)c2)[C@@H]1c1ccc(OC)c(O)c1 | 3500 | 4600 | > 10000 | > 100000 | 5500 |  |  |  |  |
| COc1ccc([C@H]2[C@@H](C)C(=O)N2c2cc(OC)c(OC)c(OC)c2)cc1O | 57 | 31 | 56 | 3500 | 63 | > 500 | Active | Non-Toxic | Non-Toxic |
